According to article PMC9089800 (RSC Advances, 2018):

What was measured:
MCF7 = assay: MTT growth inhibition / cytotoxicity assay, MCF7; assay type: cell-based, human; settings: Homo sapiens, MCF7, 48 h, read-out: IC50 in μM MCF7, MTT, 48 h, 0–100 μM
MCF10A = assay: cells; assay type: cell-based; settings: 48 h
MCF7 cells [1] = assay: Cell cycle analysis by FACS; assay type: cell-based, human; settings: MCF7, 24 h; 30 μM of 9, 20 μM of 10
Summary of the method: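 Cells seeded a day before; treated 24 h with test compound or DMSO vehicle (final DMSO <0.02%). Cells trypsinised, pelleted at 4 °C, fixed overnight at 4 °C in chilled 95% ethanol, and PBS-washed. Stained with propidium iodide plus RNase in PBS/2 mM MgCl2 for 20 min at 37 °C, then acquired by flow cytometry. Three repeats; mean sub-G1 population plotted.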

MCF7 cells [2] = assay: DNA fragmentation assay; assay type: cell-based, human; settings: MCF7, 24 h; 30 μM of 9, 20 μM of 10
caspase 9 = assay: Western blot for apoptotic pathway; assay type: cell-based, human; settings: MCF7, 24 h; 30 μM of 9, 20 μM of 10
Summary of the method: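 MCF7 cells exposed 24 h to DMSO vehicle or test compound. Lysed 20 min on ice in Tris pH 7.4/EDTA/NaCl/NaF/orthovanadate/0.5% Triton X-100, then cleared at 16000 × g at 4 °C. Protein quantified by Bradford; samples boiled in Laemmli buffer. SDS-PAGE, PVDF transfer, 3% milk/TBST block. Anti-caspase 9 overnight at 4 °C; HRP secondary; chemiluminescent detection.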

MCF7 cells [3] = assay: Immunostaining; assay type: cell-based, human; settings: IC50 concentration, 12 hours
Summary of the method: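 Cells grown overnight as a monolayer on coverslips, then exposed to test compound for 12 h. Fixed in 3.7% formaldehyde for 20 min at room temperature in the dark. Permeabilised with 0.5% Tween-20 for 30 min, then blocked with 3% BSA. Stained 1 h with anti-α-tubulin, then 1 h with Alexa Fluor 594 secondary. DNA counterstained with Hoechst; mounted in DABCO/glycerol.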

| SMILES | IC50 (MCF7) | other results |
| --- | --- | --- |
| C=C1[C@@H]2[C@H]3OC(=O)[C@@H](CN[C@@H](C)c4ccccc4)[C@@H]3CCC(=C)[C@@H]2C[C@@H]1O [Compound 4, (3R,3aS,6aR,8S,9aR,9bS)-8-Hydroxy-6,9-dimethylene-3-((((S)-1-phenylethyl)amino)methyl)decahydroazuleno[4,5-b]furan-2(3H)-one] | > 100 µM |  |
| C=C1[C@@H]2[C@H]3OC(=O)[C@@H](CN[C@H](C)c4ccccc4)[C@@H]3CCC(=C)[C@@H]2C[C@@H]1O [Compound 6, (3R,3aS,6aR,8S,9aR,9bS)-8-Hydroxy-6,9-dimethylene-3-((((R)-1-phenylethyl)amino)methyl)decahydroazuleno[4,5-b]furan-2(3H)-one] | > 100 µM |  |
| C=C1[C@@H]2[C@H]3OC(=O)[C@@H](CN[C@@H](C)c4cccc5ccccc45)[C@@H]3CCC(=C)[C@@H]2C[C@@H]1OC(C)=O [Compound 7, (3R,3aS,6aR,8S,9aR,9bS)-6,9-Dimethylene-3-((((S)-1-(naphthalen-1-yl)ethyl)amino)methyl)-2-oxododecahydroazuleno[4,5-b]furan-8-yl acetate] | > 100 µM |  |
| C=C1[C@@H]2[C@H]3OC(=O)[C@@H](CN[C@@H](C)c4cccc5ccccc45)[C@@H]3CCC(=C)[C@@H]2C[C@@H]1O [Compound 8, (3R,3aS,6aR,8S,9aR,9bS)-8-Hydroxy-6,9-dimethylene-3-((((S)-1-(naphthalene-1-yl)ethyl)amino)methyl)decahydroazuleno[4,5-b] furan-2(3H)-one] | 75.8 ± 3 µM |  |
| C=C1[C@@H]2[C@H]3OC(=O)[C@@H](CN[C@H](C)c4cccc5ccccc45)[C@@H]3CCC(=C)[C@@H]2C[C@@H]1O [Compound 10, (3R,3aS,6aR,8S,9aR,9bS)-8-Hydroxy-6,9-dimethylene-3-((((R)-1-(naphthalen-1-yl)ethyl)amino)methyl)decahydroazuleno[4,5-b] furan-2(3H)-one] |  | IC50 (MCF10A; Homo sapiens, MCF-10A, read-out: IC50 in μM MCF10A): > 100 µM; cytotoxic effect on normal breast epithelial MCF10A cells (in words) (MCF10A; MTT): minimal cytotoxic effect; apoptotic (sub-G1) population (MCF7 cells [1]): significantly increased the apoptotic populations; fragmentation of genomic DNA (ladder on agarose gel) (MCF7 cells [2]): substantial fragmented DNA ladder; apoptotic pathway (caspase 9 immunoblot) (caspase 9): cleavage of caspase 9; DNA fragmentation by Hoechst staining, tubulin morphology (MCF7 cells [3]): fragmented DNA |
| C=C1[C@@H]2[C@H]3OC(=O)[C@@H](CN[C@H](C)C4CCCCC4)[C@@H]3CCC(=C)[C@@H]2C[C@@H]1O [Compound 11, (3R,3aS,6aR,8S,9aR,9bS)-3-((((R)-1-Cyclohexylethyl)amino)methyl)-8-hydroxy-6,9-dimethylenedecahydroazuleno[4,5-b]furan-2(3H)-one] | > 100 µM |  |
| C=C1[C@@H]2[C@H]3OC(=O)[C@@H](CN[C@@H](C)C4CCCCC4)[C@@H]3CCC(=C)[C@@H]2C[C@@H]1O [Compound 12, (3R,3aS,6aR,8S,9aR,9bS)-3-((((S)-1-Cyclohexylethyl)amino)methyl)-8-hydroxy-6,9-dimethylenedecahydroazuleno[4,5-b]furan-2(3H)-one] | > 100 µM |  |
| C=C1[C@@H]2[C@H]3OC(=O)[C@@H](CN4CCOCC4)[C@@H]3CCC(=C)[C@@H]2C[C@@H]1OC(C)=O [Compound 17, (3R,3aS,6aR,8S,9aR,9bS)-6,9-Dimethylene-3-(morpholinomethyl)-2-oxododecahydroazuleno[4,5-b]furan-8-yl acetate] | > 100 µM |  |
| C=C1[C@@H]2[C@H]3OC(=O)[C@@H](CN4CCOCC4)[C@@H]3CCC(=C)[C@@H]2C[C@@H]1O [Compound 18, (3R,3aS,6aR,8S,9aR,9bS)-8-Hydroxy-6,9-dimethylene-3-(morpholinomethyl)decahydroazuleno[4,5-b]furan-2(3H)-one] | > 100 µM |  |
| C=C1[C@@H]2[C@H]3OC(=O)[C@@H](CN4CCCC4)[C@@H]3CCC(=C)[C@@H]2C[C@@H]1O [Compound 19, (3R,3aS,6aR,8S,9aR,9bS)-8-Hydroxy-6,9-dimethylene-3-(pyrrolidin-1-ylmethyl)decahydroazuleno[4,5-b]furan-2(3H)-one] | > 100 µM |  |
| C=C1[C@@H]2[C@H]3OC(=O)[C@@H](CN4CCCCC4)[C@@H]3CCC(=C)[C@@H]2C[C@@H]1O [Compound 20, (3R,3aS,6aR,8S,9aR,9bS)-8-Hydroxy-6,9-dimethylene-3-(piperidin-1-ylmethyl)decahydroazuleno[4,5-b]furan-2(3H)-one] | > 100 µM |  |
| C=C1[C@@H]2[C@H]3OC(=O)[C@@H](COC)[C@@H]3CCC(=C)[C@@H]2C[C@@H]1O [Compound 22, (3R,3aS,6aR,8S,9aR,9bS)-8-Hydroxy-3-(methoxymethyl)-6,9-dimethylenedecahydroazuleno[4,5-b]furan-2(3H)-one] | > 100 µM |  |
| C=C1[C@@H]2[C@H]3OC(=O)/C(=C/c4ccc(C)cc4)[C@@H]3CCC(=C)[C@@H]2C[C@@H]1OC(C)=O [Compound 23, (3aS,6aR,8S,9aR,9bS)-3-((E)-4-Methylbenzylidene)-6,9-dimethylene-2-oxododecahydroazuleno[4,5-b]furan-8-yl acetate] | > 100 µM |  |
| C=C1[C@@H]2[C@H]3OC(=O)/C(=C/c4cccc(C(F)(F)F)c4)[C@@H]3CCC(=C)[C@@H]2C[C@@H]1OC(C)=O [Compound 24, (3aS,6aR,8S,9aR,9bS)-6,9-Dimethylene-2-oxo-3-((E)-3-(trifluoro-methyl)benzylidene)dodecahydroazuleno[4,5-b]furan-8-yl acetate] | > 100 µM |  |
| C=C1[C@@H]2[C@H]3OC(=O)/C(=C/c4ccc(Cl)cc4)[C@@H]3CCC(=C)[C@@H]2C[C@@H]1OC(C)=O [Compound 25, (3aS,6aR,8S,9aR,9bS)-3-((E)-4-Chlorobenzylidene)-6,9-dimethylene-2-oxododecahydroazuleno[4,5-b]furan-8-yl acetate] | > 100 µM |  |
| C=C1[C@@H]2[C@H]3OC(=O)/C(=C/c4c(OC)cccc4[N+](=O)[O-])[C@@H]3CCC(=C)[C@@H]2C[C@@H]1OC(C)=O [Compound 26, (3aS,6aR,8S,9aR,9bS)-3-((E)-2-Methoxy-6-nitrobenzylidene)-6,9-dimethylene-2-oxododecahydroazuleno[4,5-b]furan-8-yl acetate] | > 100 µM |  |
| C=C1[C@@H]2[C@H]3OC(=O)/C(=C/c4ccc(C)c([N+](=O)[O-])c4)[C@@H]3CCC(=C)[C@@H]2C[C@@H]1OC(C)=O [Compound 27, (3aS,6aR,8S,9aR,9bS)-3-((E)-4-Methyl-3-nitrobenzylidene)-6,9-dimethylene-2-oxododecahydroazuleno[4,5-b]furan-8-yl acetate] | > 100 µM |  |
| C=C1[C@@H]2[C@H]3OC(=O)/C(=C/c4ccc(NC(C)=O)c(C(F)(F)F)c4)[C@@H]3CCC(=C)[C@@H]2C[C@@H]1OC(C)=O [Compound 28, (3aS,6aR,8S,9aR,9bS)-3-((E)-4-Acetamido-3-(trifluoromethyl)benzylidene)-6,9-dimethylene-2-oxododecahydroazuleno[4,5-b] furan-8-yl acetate] | > 100 µM |  |
| C=C1[C@@H]2[C@H]3OC(=O)/C(=C/c4ccccc4C)[C@@H]3CCC(=C)[C@@H]2C[C@@H]1OC(C)=O [Compound 29, (3aS,6aR,8S,9aR,9bS)-3-((E)-2-Methylbenzylidene)-6,9-dimethylene-2-oxododecahydroazuleno[4,5-b]furan-8-yl acetate] | 74 µM |  |
| C=C1[C@@H]2[C@H]3OC(=O)/C(=C/c4ccc(C(=O)OC)cc4)[C@@H]3CCC(=C)[C@@H]2C[C@@H]1OC(C)=O [Compound 30, Methyl-4-((E)-((3aS,6aR,8S,9aR,9bS)-8-acetoxy-6,9-dimethylene-2-oxodecahydroazuleno[4,5-b]furan-3(2H)-ylidene)methyl)benzoate] | > 100 µM |  |
| C=C1[C@@H]2[C@H]3OC(=O)/C(=C/c4ccccc4[N+](=O)[O-])[C@@H]3CCC(=C)[C@@H]2C[C@@H]1OC(C)=O [Compound 32, (3aS,6aR,8S,9aR,9bS)-6,9-Dimethylene-3-((E)-2-nitrobenzylidene)-2-oxododecahydroazuleno[4,5-b]furan-8-yl acetate] | 36.5 µM |  |
| C=C1[C@@H]2[C@H]3OC(=O)/C(=C/c4ccc(Cl)cc4[N+](=O)[O-])[C@@H]3CCC(=C)[C@@H]2C[C@@H]1OC(C)=O [Compound 33, (3aS,6aR,8S,9aR,9bS)-3-((E)-4-Chloro-2-nitrobenzylidene)-6,9-dimethylene-2-oxododecahydroazuleno[4,5-b]furan-8-yl acetate] | > 100 µM |  |
| C=C1[C@@H]2[C@H]3OC(=O)/C(=C/c4ccc(C)cc4[N+](=O)[O-])[C@@H]3CCC(=C)[C@@H]2C[C@@H]1OC(C)=O [Compound 34, (3aS,6aR,8S,9aR,9bS)-3-((E)-4-Methyl-2-nitrobenzylidene)-6,9-dimethylene-2-oxododecahydroazuleno[4,5-b]furan-8-yl acetate] | > 100 µM |  |
